Common to all, as to type: functional, organism-based
Holding throughout (conditions): Microsome

The species named for assay [1] is Mus musculus. Nature of the assay: The percent recovery of the addedglycolipid (100 ug) with the liposomes in Mice at 5% w/w of the compound. The procedure, abridged:
(§1)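 Glycolipid (0–50 μg; 5, 10 or 50% w/w) incubated with sonicated [3H]cholesteryl oleate-labeled egg PC liposomes (100 μg phospholipid) for 30 min at 37 °C. Incorporated and free glycolipid separated by FPLC on Superose-6 or Sephacryl S-1000, PBS pH 7.4 eluent, 50 μL/min. Galactose content of fractions measured by galactose oxidase assay. Recovery is given as percent of added glycolipid eluting with liposomes. Mean ± variation, n = 2.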

The species entered for assay [2] is Mus musculus. Nature of the assay: The percent recovery of the addedglycolipid (100 ug) with the liposomes in Mice at 50% w/w (n = 2). The procedure, abridged: as §1
For assay [3], the system named is Mus musculus. Nature of the assay: Uptake by the liver liposomes upon intravenous injection in Mice at 50% w/w (n = 2). The method, boiled down: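 Optional asialofetuin preinjection (50 mg/kg) given 1 min before. Liver lobules and blood sampled over time. At 30 min, liver 3H is expressed as % injected dose, corrected for serum radioactivity. Mean ± variation of two experiments.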

The species entered for assay [4] is Mus musculus. Briefly: The percent recovery of the addedglycolipid (100 ug) with the liposomes in Mice at 5% w/w (n = 2). The method, boiled down: as §1
For assay [5], the species on record is Mus musculus. Nature of the assay: The percent recovery of the addedglycolipid (100 ug) with the liposomes in Mice at 10% w/w (n = 2). The method, boiled down: as §1

`CCCCCCCC/C=C\CCCCCCCC(=O)O[C@H]1CC[C@@]2(C)C(=CC[C@H]3[C@@H]4CC[C@H](C(C)C(=O)NCCCC(=O)NCC(=O)NC(COCCC(=O)NCCCNC(=O)CCCCO[C@@H]5O[C@H](CO)[C@H](O)[C@@H](O)[C@H]5O)(COCCC(=O)NCCCNC(=O)CCCCO[C@@H]5O[C@H](CO)[C@H](O)[C@@H](O)[C@H]5O)COCCC(=O)NCCCNC(=O)CCCCO[C@@H]5O[C@H](CO)[C@H](O)[C@@H](O)[C@H]5O)[C@@]4(C)CC[C@@H]32)C1` (stereo partly specified) registered a Recovery in the assay filed under Mus musculus [1] of 100%.

On to `CCCCCCCC/C=C\CCCCCCCC(=O)O[C@H]1CC[C@@]2(C)C(CC[C@H]3[C@@H]4CC[C@H](C(C)CCC(=O)NCCCC(=O)NCC(=O)NC(COCCC(=O)NCCCNC(=O)CCCCO[C@@H]5O[C@H](CO)[C@H](O)[C@@H](O)[C@H]5O)(COCCC(=O)NCCCNC(=O)CCCCO[C@@H]5O[C@H](CO)[C@H](O)[C@@H](O)[C@H]5O)COCCC(=O)NCCCNC(=O)CCCCO[C@@H]5O[C@H](CO)[C@H](O)[C@@H](O)[C@H]5O)[C@@]4(C)CC[C@@H]32)C1` (stereo partly specified), for which the Recovery in the assay filed under Mus musculus [2] came to 59.4%; in the assay listed under Mus musculus [4], 100%; in the assay listed under Mus musculus [5] it was 96.5%. In the assay on Mus musculus [3], this compound came in with an Uptake of 83.5%.

For `CCCCCCCC/C=C\CCCCCCCC(=O)O[C@H]1CC[C@@]2(C)C(=CC[C@H]3[C@@H]4CC[C@H](C(C)CCC(=O)NCCCC(=O)NCC(=O)NC(COCCC(=O)NCCCNC(=O)CCCCO[C@@H]5O[C@H](CO)[C@H](O)[C@@H](O)[C@H]5O)(COCCC(=O)NCCCNC(=O)CCCCO[C@@H]5O[C@H](CO)[C@H](O)[C@@H](O)[C@H]5O)COCCC(=O)NCCCNC(=O)CCCCO[C@@H]5O[C@H](CO)[C@H](O)[C@@H](O)[C@H]5O)[C@@]4(C)CC[C@@H]32)C1` (stereo partly specified), the Recovery in the assay listed under Mus musculus [1] came out at 100%.

These data come from ChEMBL document CHEMBL1132583, “Design and synthesis of novel amphiphilic dendritic galactosides for selective targeting of liposomes to the hepatic asialoglycoprotein receptor” (J Med Chem, 1999).
